Results published in ChEMBL document CHEMBL3865817, “Synthesis and biological evaluation of C(5)-substituted derivatives of leukotriene biosynthesis inhibitor BRP-7” (Eur J Med Chem, 2016).
Active and inactive are the calls of the source. The rule behind the calls is not given here.

Columns and labels:
[1] = target: T1, Polyunsaturated fatty acid 5-lipoxygenase (Homo sapiens) (UniProt P09917); settings: 3 uM
T1 sequence (whole entry): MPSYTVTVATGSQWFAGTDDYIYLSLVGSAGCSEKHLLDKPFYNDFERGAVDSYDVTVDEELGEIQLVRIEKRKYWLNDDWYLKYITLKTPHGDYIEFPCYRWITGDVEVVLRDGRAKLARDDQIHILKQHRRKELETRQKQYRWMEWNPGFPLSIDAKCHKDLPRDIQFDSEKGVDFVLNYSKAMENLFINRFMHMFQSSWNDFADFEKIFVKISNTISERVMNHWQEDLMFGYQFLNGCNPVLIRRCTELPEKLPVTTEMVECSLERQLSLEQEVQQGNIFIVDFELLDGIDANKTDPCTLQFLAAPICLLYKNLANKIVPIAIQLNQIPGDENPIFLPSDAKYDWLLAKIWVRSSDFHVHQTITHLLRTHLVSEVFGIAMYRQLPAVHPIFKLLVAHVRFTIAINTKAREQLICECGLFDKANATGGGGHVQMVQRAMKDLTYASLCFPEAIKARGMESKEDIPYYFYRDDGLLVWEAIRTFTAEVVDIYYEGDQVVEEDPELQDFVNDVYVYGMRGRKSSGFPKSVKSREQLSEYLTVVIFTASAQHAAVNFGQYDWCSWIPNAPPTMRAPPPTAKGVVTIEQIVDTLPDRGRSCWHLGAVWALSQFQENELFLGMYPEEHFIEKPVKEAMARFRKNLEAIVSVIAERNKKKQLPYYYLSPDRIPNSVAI

[2] = target: T2, Arachidonate 5-lipoxygenase-activating protein (Homo sapiens) (UniProt P20292); assay: (§1) Inhibition of FLAP in human neutrophils assessed as suppression of A23187-stimulated 5-LO product formation using arachidonic acid as substrate measured as residual activity at 1 uM preincubated for 15 mins followed by A23187/arachidonic acid addition after 10 mins RP-HPLC/UV analysis relative to control
T2 sequence (whole entry): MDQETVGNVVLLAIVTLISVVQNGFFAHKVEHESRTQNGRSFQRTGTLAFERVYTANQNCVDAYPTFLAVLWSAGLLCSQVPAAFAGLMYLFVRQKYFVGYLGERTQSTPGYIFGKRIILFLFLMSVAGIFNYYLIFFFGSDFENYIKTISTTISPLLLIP
In short: (§2)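 Neutrophils were isolated from human blood by dextran sedimentation, Nycoprep centrifugation and hypotonic lysis of erythrocytes, then resuspended in PGC buffer (PBS pH 7.4, 1 mg/ml glucose, 1 mM CaCl2). Cells were pre-incubated with compound or vehicle (0.1% DMSO) for 15 min at 37 °C, stimulated with 2.5 µM A23187 for 10 min, and stopped with methanol. Internal standard PGB1. 5-LO products (LTB4, its trans isomers, 5-H(P)ETE) were measured by HPLC.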

[3] = target: T3, Arachidonate 5-lipoxygenase-activating protein (Homo sapiens, UniProt P20292); assay: (§3) Inhibition of FLAP in human neutrophils assessed as suppression of A23187-stimulated 5-LO product formation using arachidonic acid as substrate preincubated for 15 mins followed by A23187/arachidonic acid addition after 10 mins RP-HPLC/UV analysis
T3 sequence (P20292 whole entry): T2 sequence (whole entry)
In short: as §2

[4] = target: T2, Arachidonate 5-lipoxygenase-activating protein (Homo sapiens); assay: Inhibition of FLAP (unknown origin) expressed in HEK293 cells co-expressing 5-LO assessed as suppression of A23187-stimulated 5-LO product formation at 0.3 uM using arachidonic acid as substrate preincubated for 15 mins followed by A23187/substrate addition by RP-HPLC analysis; assay type: cell-based
[5] = target: T2, Arachidonate 5-lipoxygenase-activating protein (Homo sapiens); assay: as §1, with “at 10” for “at 1”
In short: as §2

[6] = target: T2, Arachidonate 5-lipoxygenase-activating protein (Homo sapiens); assay: Potency index, ratio of BRP-7 IC50 to compound IC50 for FLAP in human neutrophils
[7] = target: T2, Arachidonate 5-lipoxygenase-activating protein (Homo sapiens); assay: as §3
In short: as §2

[8] = target: T3, Arachidonate 5-lipoxygenase-activating protein; assay: Inhibition of FLAP in human monocytes assessed as suppression of fMLP/LPS-stimulated cys-LT formation preincubated for 15 mins measured after 10 mins by ELISA; assay type: cell-based
[9] = target: T3, Arachidonate 5-lipoxygenase-activating protein; assay: Inhibition of FLAP in human monocytes assessed as suppression of A23187-stimulated 5-LO product formation using 10 uM arachidonic acid as substrate preincubated for 15 mins followed by A23187/arachidonic acid addition after 10 mins by RP-HPLC/UV analysis; assay type: cell-based
[10] = target: T3, Arachidonate 5-lipoxygenase-activating protein; assay: Inhibition of FLAP in human monocytes assessed as suppression of A23187-stimulated 5-LO product formation preincubated for 15 mins followed by A23187 after 10 mins RP-HPLC/UV analysis; assay type: cell-based

| Activity [2] [%] | Activity [5] [%] | Compound | other results |
| --- | --- | --- | --- |
| – | – | CC(c1cc2ccccc2s1)N(O)C(N)=O (stereo not given) | inhibition [1]: > 80% |
| 60.2 | – | CC(C)=CCOc1ccc2c(c1)nc(C(C)c1ccc(CC(C)C)cc1)n2Cc1ccccc1C(F)(F)F (stereo not given) | – |
| 0 | – | CC(C)Cc1ccc(C(C)c2nc3cc(OCc4ccccn4)ccc3n2Cc2ccccc2C(F)(F)F)cc1 (stereo not given) | IC50 [3]: 150 nM |
| 65.2 | – | CC(C)Cc1ccc(C(C)c2nc3cc(OCc4ccccc4C#N)ccc3n2Cc2ccccc2C(F)(F)F)cc1 (stereo not given) | – |
| 2.7 | – | CC(C)c1ccc2c(c1)c(SC(C)(C)C)c(CC(C)(C)C(=O)O)n2Cc1ccc(Cl)cc1 | inhibition [4]: Active |
| 7.5 | 0.6 | C=CCOc1ccc2c(c1)nc(C(C)c1ccc(CC(C)C)cc1)n2Cc1ccccc1C(F)(F)F (stereo not given) | IC50 [3]: 170 nM |
| 1.9 | – | COC(=O)COc1ccc2c(c1)nc(C(C)c1ccc(CC(C)C)cc1)n2Cc1ccccc1C(F)(F)F (stereo not given) | IC50 [3]: 210 nM |
| 58.1 | – | CCCCOc1ccc2c(c1)nc(C(C)c1ccc(CC(C)C)cc1)n2Cc1ccccc1C(F)(F)F (stereo not given) | – |
| 81.6 | 80.1 | COc1ccc(COc2ccc3c(c2)nc(C(C)c2ccc(CC(C)C)cc2)n3Cc2ccccc2C(F)(F)F)cc1 (stereo not given) | – |
| 92.2 | 92.2 | CC(C)Cc1ccc(C(C)c2nc3cc(OCc4ccccc4Cl)ccc3n2Cc2ccccc2C(F)(F)F)cc1 (stereo not given) | – |
| 98.2 | – | Cc1cccc(COc2ccc3c(c2)nc(C(C)c2ccc(CC(C)C)cc2)n3Cc2ccccc2C(F)(F)F)c1 (stereo not given) | – |
| 97.1 | 89.7 | Cc1ccccc1COc1ccc2c(c1)nc(C(C)c1ccc(CC(C)C)cc1)n2Cc1ccccc1C(F)(F)F (stereo not given) | – |
| 92 | 85.9 | CC(C)Cc1ccc(C(C)c2nc3cc(OCc4cccc(F)c4)ccc3n2Cc2ccccc2C(F)(F)F)cc1 (stereo not given) | – |
| 108 | 94.4 | CC(C)Cc1ccc(C(C)c2nc3cc(OCc4ccc(Br)cc4)ccc3n2Cc2ccccc2C(F)(F)F)cc1 (stereo not given) | – |
| 91.7 | 94.3 | CC(C)Cc1ccc(C(C)c2nc3cc(OCc4ccc(C(F)(F)F)cc4)ccc3n2Cc2ccccc2C(F)(F)F)cc1 (stereo not given) | – |
| 94.9 | 94 | CC(C)Cc1ccc(C(C)c2nc3cc(OCc4ccc(C(C)(C)C)cc4)ccc3n2Cc2ccccc2C(F)(F)F)cc1 (stereo not given) | – |
| 90.9 | – | CC(C)Cc1ccc(C(C)c2nc3cc(OCc4ccccc4C(F)(F)F)ccc3n2Cc2ccccc2C(F)(F)F)cc1 (stereo not given) | – |
| 55.6 | – | CCC#CCOc1ccc2c(c1)nc(C(C)c1ccc(CC(C)C)cc1)n2Cc1ccccc1C(F)(F)F (stereo not given) | – |
| 92.6 | 90.5 | Cc1ccc(COc2ccc3c(c2)nc(C(C)c2ccc(CC(C)C)cc2)n3Cc2ccccc2C(F)(F)F)cc1 (stereo not given) | – |
| 39.9 | 15.6 | CC(C)Cc1ccc(C(C)c2nc3cc(OCc4ccccc4C#N)ccc3n2Cc2ccccc2Cl)cc1 (stereo not given) | IC50 [3]: 120 nM |
| 99.9 | – | CC(C)Cc1ccc(C(C)c2nc3cc(OCc4ccc(OC(F)(F)F)cc4)ccc3n2Cc2ccccc2C(F)(F)F)cc1 (stereo not given) | – |
| 0 | – | CC(C)Cc1ccc(C(C)c2nc3cc(C#N)ccc3n2Cc2ccccc2Cl)cc1 (stereo not given) | Ratio IC50 [6]: 4.4; inhibition [7]: Dose-dependent effect; IC50 [3]: 70 nM; IC50 [8]: 12 nM; inhibition [4]: Active; IC50 [9]: 35 nM; IC50 [10]: 26 nM |
| 71.1 | – | CC(C)Cc1ccc(C(C)c2nc3cc(OCc4ccc(C#N)cc4)ccc3n2Cc2ccccc2C(F)(F)F)cc1 (stereo not given) | – |
